Screens as filed in PubChem.
Shown are actives, neighbours in structure and some others; about 2.8% of the full set was active somewhere.
EBI2 block = EBI2 receptor antagonists, beta-arrestin recruitment, primary screen, cell-based, luminescence, 7a,25-OHC stimulation, uHTS. G-protein coupled receptor 183 (Homo sapiens), P32249. 7a,25-OHC stimulated. inhibition, % at 5 µM. 360,000 compounds, 0.81% hits. AID 651636, 2012; in the data active = inhibition above about 38%;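 also: enzyme fragment complementation signal reports receptor beta-arrestin coupling in cells; 0% = agonist plus DMSO wells and 100% = wells without agonist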
Target sequence (P32249 whole entry, looked up, the tested form may be a part): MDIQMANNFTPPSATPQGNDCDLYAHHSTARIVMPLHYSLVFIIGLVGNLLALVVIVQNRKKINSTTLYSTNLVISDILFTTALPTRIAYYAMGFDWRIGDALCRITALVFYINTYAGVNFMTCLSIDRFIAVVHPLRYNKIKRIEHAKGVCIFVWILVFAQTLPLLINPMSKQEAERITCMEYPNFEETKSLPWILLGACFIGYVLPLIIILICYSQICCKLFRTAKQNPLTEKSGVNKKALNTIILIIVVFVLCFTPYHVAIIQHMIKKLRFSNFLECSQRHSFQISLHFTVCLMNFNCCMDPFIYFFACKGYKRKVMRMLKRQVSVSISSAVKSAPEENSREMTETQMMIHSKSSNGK
m5-HT2A agonist = mouse Htr2a agonists via beta-arrestin recruitment, primary screen, cell-based, luminescence | CHO-K1 mHTR2A beta-arrestin complementation; percent of 30 µM serotonin response | activation, % at 7.6 µM | 360,000 compounds, 0.66% hits;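 active = activation above a run cutoff, the mean activation of all tested compounds plus 3 SD, cut at about 14% in these data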;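 also: 0% = plate median of compound wells and 100% = 30 µM serotonin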
MC4R ag barr = MC4R agonists recruiting beta-arrestin, primary screen, cell-based, luminescence, agonist arm of biased-ligand search; AID 540308, 2011; 360,000 compounds, 0.98% hits; U2OS MC4R beta-arrestin complementation; percent of melanotan II response, DMSO zero; Melanocortin receptor 4 (Homo sapiens), P32245; activation, % at 8.9 µM;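 active = activation above a per-plate cutoff, the mean activation of sample wells on that plate plus 3 SD, cut at about 8% in these data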
Target sequence (P32245 whole entry, looked up): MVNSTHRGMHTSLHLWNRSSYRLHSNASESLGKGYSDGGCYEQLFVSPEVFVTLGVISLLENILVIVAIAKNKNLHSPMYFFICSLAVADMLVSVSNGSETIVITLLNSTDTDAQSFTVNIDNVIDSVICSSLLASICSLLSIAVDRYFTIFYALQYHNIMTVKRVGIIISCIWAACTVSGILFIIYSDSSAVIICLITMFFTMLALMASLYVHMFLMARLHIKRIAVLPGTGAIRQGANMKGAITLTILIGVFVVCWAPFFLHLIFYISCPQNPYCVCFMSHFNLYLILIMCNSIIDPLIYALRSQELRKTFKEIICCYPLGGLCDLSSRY
MC4R antag cAMP = MC4R antagonists of cAMP signaling, primary screen, cell-based, TR-FRET, antagonist arm of biased-ligand search; 360,000 compounds, 0.48% hits; Melanocortin receptor 4 (Homo sapiens), P32245; inhibition, % at 6.5 µM; MC4R-expressing cells, MTII-stimulated cAMP, LANCE TR-FRET;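 active = inhibition above its plate's cutoff, the mean of tested wells on that plate plus 3 SD, cut at about 29% in these data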;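 also: 0% = Melanotan II alone and 100% = Melanotan II plus saturating MCL0020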
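Material: human MC4R-expressing U2OS cells. Probe or stimulus: Melanotan II challenge. Dosing: 6.5 µM single dose. Times: 30-min compound, 1-h challenge, 1-h detection, room temperature. Technique: TR-FRET with Eu-cAMP and labeled anti-cAMP, 671 nm. Replication: singlicate.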
EBI2 antag conf = EBI2 antagonist hit retest, beta-arrestin, confirmation, cell-based, single concentration, luminescence, 7a,25-OHC stimulation | AID 651997, 2013 | inhibition, % at 5 µM | shares compounds with EBI2 block | 2,400 compounds, 29% hits | 7a,25-OHC antagonism;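 active = inhibition of at least 50%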
EBI2 ag = EBI2 agonist activity of antagonist hits, confirmation, counter-screen for EBI2 antagonist project, cell-based, single concentration, agonist mode, luminescence; shares compounds with EBI2 block; EBI2-expressing cells, 60 min; 0% vehicle, 100% 7α,25-dihydroxycholesterol control; activation, % at 5 µM; 2,400 tested, under 10 active;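 active = activation of at least 50%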
bGal counter = E. coli beta-galactosidase enzyme inhibition, confirmation, counter-screen for EBI2 antagonist project, biochemical, luminescence, single concentration | shares compounds with EBI2 block | purified beta-galactosidase, luminescent Galacton Star, 15 min | inhibition, % at 5 µM | 2,400 compounds, 1% hits;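 active = replicate-average signal at least 3 plate SD below neutral wells, shown as high inhibition, flagging enzyme-inhibiting false positives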;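 also: 0% = DMSO wells with enzyme and 100% = wells lacking enzyme; higher means stronger loss of beta-gal luminescence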
An asterisk follows results filed as active; . = no result shown.

SMILES | EBI2 block | m5-HT2A agonist | MC4R ag barr | MC4R antag cAMP | EBI2 antag conf | EBI2 ag | bGal counter
C/C(=N\Nc1nncc2ccccc12)c1ccc(O)cc1 | -7 | -1 | -1 | 10 | . | . | .
O=C(COc1ccc(F)cc1)N1CCC(c2ccccc2)C1 (configuration not stated) | 57* | -1 | 3 | 4 | 27 | 0 | 3
COc1ccc(N2CCN(c3nc(-c4cccs4)nc4ccccc34)CC2)cc1 | 63* | -2 | -2 | -1 | 42 | 1 | 9
CCOC(=O)N1CCN(C(=O)c2ccc(OCC)cc2)CC1 | 25 | -2 | 0 | 0 | . | . | .
Cc1cccc(S(=O)(=O)NC(=O)C2(C)CCN2C(=O)Cc2cccs2)c1 (configuration not stated) | -8 | 1 | 0 | 8 | . | . | .
COc1ccc(/C=C/C(=O)N2CCN(S(=O)(=O)/C=C/c3ccccc3)CC2)cc1OC | 89* | 8 | -1 | 7 | 73* | 0 | -20
CC(C)c1ccc2oc(-c3ccc(N)cc3)nc2c1 | 52* | -1 | 8 | 7 | 57* | 0 | -1
CC(NC(=O)C1CC1)c1ccc(-c2ccccc2)cc1 (configuration not stated) | -5 | -6 | 0 | 7 | . | . | .
O=C(c1ccc(-c2ccccc2)cc1)N1CCN(c2ccc3c(c2)C2CC3CCN2C(=O)OCc2ccccc2)CC1 (configuration not stated) | 54* | -1 | . | . | 40 | 1 | 7
O=C(c1cc2c(ccc3ccccc32)o1)N1CCCCC1 | 51* | 0 | -4 | 4 | 27 | 0 | 6
Cc1cc(Oc2nc3ccccn3c(=O)c2/C=C(\C#N)C(=O)NC2CCS(=O)(=O)C2)ccc1Cl (configuration not stated) | 49* | -1 | 0 | 5 | 66* | -1 | -14
CCOc1ccc(NC(=S)Nc2ccc(F)cc2)cc1 | 59* | -1 | -2 | 2 | 41 | 0 | 8
O=C(CSc1cccc(C(F)(F)F)c1)N1CCN(S(=O)(=O)c2ccccc2)CC1 | 16 | -9 | 5 | 12 | . | . | .
Cc1ccc(CSCCNC(=O)/C=C/c2ccc(Cl)cc2)cc1 | 53* | -3 | 0 | 2 | 29 | 2 | -1
CCOC(=O)C1=CCN(S(=O)(=O)c2ccccc2Cl)C1c1cccc(C)c1 (configuration not stated) | 40* | -2 | . | . | 25 | 0 | 8
CN(c1ccc(C(=O)Nc2ccc(Cl)cn2)cc1)S(=O)(=O)c1ccccc1 | 50* | -1 | -2 | -3 | 56* | 0 | 4
COc1ccc(N2CCCC2=O)cc1S(=O)(=O)N1CCOCC1 | 0 | 3 | 0 | 1 | . | . | .
CCOC(=O)C1=CCN(S(=O)(=O)c2ccccc2C)C1c1cccc(Br)c1 (configuration not stated) | 67* | -5 | . | . | 25 | -1 | -13
COc1cc(NC(=O)CSCc2cnn(-c3ccccc3)c2-n2cccc2)cc(OC)c1 | 37* | 2 | 2 | 21 | 14 | -2 | -13
O=C(Nc1cccnc1)/C(N=Nc1c(Cl)cccc1Cl)=C(\O)c1ccccc1 | 51* | -1 | -1 | 8 | 35 | 4 | 4
O=C(CN1CCN(C(=O)c2cccc(S(=O)(=O)N3CCCC3)c2)CC1)Nc1ccc(F)cc1 | -7 | 5 | -2 | 5 | . | . | .
Cc1ccnc(NC(=O)c2sc3cc(Cl)ccc3c2Cl)c1 | 55* | -4 | -3 | 8 | 55* | -2 | -11
COc1ccc([C@H]2CC(=O)C[C@@H](CCn3cc(Cc4ccccc4)nn3)O2)cc1 | 0 | -2 | . | . | . | . | .
CN(C)c1cccc(CNC(=O)c2ccc3sc([C@@H]4O[C@H](CO)[C@H](O)[C@H](O)[C@H]4O)nc3c2)c1 | 0 | 3 | 0 | 1 | . | . | .
O=[N+]([O-])c1ccc2c(c1Nc1ccccc1Cl)=NC1(CCCCC1)N=2 | 63* | 1 | 1 | 1 | 22 | 0 | -12
SMILES | EBI2 block | m5-HT2A agonist | MC4R ag barr | MC4R antag cAMP | EBI2 antag conf | EBI2 ag | bGal counter
CC1(C(=O)NS(=O)(=O)c2ccc(Cl)s2)CCN1C(=O)C1(c2ccccc2)CCCC1 (configuration not stated) | -5 | 6 | 0 | -7 | . | . | .
O=C(Nc1ccc(N2CCOCC2)cc1)c1ccc([N+](=O)[O-])o1 | -2 | -4 | -2 | 9 | . | . | .
Cc1cc(C)c(S(=O)(=O)N2CCN(C(=O)c3cc4ccccc4o3)CC2)c(C)c1 | 90* | 2 | 1 | 4 | 83* | 3 | 7
CCOc1ccc(C(=O)N2CCC(C(=O)c3ccc4c(c3)OCCO4)CC2)cc1 | 81* | 3 | 1 | 2 | 56* | 1 | 1
CC(C)Nc1nc(Nc2ccc(C#N)cc2)c2sccc2n1 | -3 | -2 | 0 | 15 | . | . | .
O=C1NC(=Nc2ccccc2)S/C1=C\c1cccnc1 | 45* | -1 | -1 | 10 | 51* | -1 | -6
O=C(COC(=O)CN1C(=O)c2ccccc2C1=O)Nc1ccccc1C(F)(F)F | 3 | -4 | 1 | 13 | . | . | .
CN(C)C(=S)Oc1ccccc1C1SCCS1 | -19 | -4 | -1 | 15 | . | . | .
O=C(c1ccc(Cl)cc1)N1CCN(CCOc2ccccc2)CC1 | 46* | -9 | -1 | -2 | 11 | 1 | 5
Cc1ccc(OCCNC(=O)Cc2ccc(F)cc2)cc1 | 50* | -7 | -2 | 11 | 44 | 1 | 5
Cc1ccc(CNC(=O)C2CCN(S(=O)(=O)c3c(C)noc3C)CC2)cc1 | 47* | 0 | -2 | 6 | 18 | 1 | -10
C=CCn1c(=NC(=O)c2ccc(S(=O)(=O)N3CCCc4ccccc43)cc2)sc2cc(S(N)(=O)=O)ccc21 | 13 | -2 | -4 | -1 | . | . | .
O=C(/C=C/c1cccc(Cl)c1)N1CCC(Cc2ccccc2)CC1 | 70* | -4 | -2 | 7 | 51* | 0 | -21
